From paper PMC3995353 (Biopolymers, 2014)

System: Chinese Hamster Ovary (CHO) cells
Test: Cytotoxicity, MTT assay in CHO cells
Assay type: cell-based
Conditions: 5 μM, 48 hours
Summary of the method: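 CHO cells seeded in 96-well plates, test compound added at concentrations up to 20 μM, then 48 h at 37°C, 5% CO2, humidified (cells adhere during incubation). MTT (50 μg/well) added for 6 h. Formazan dissolved in acidified isopropanol (90% isopropanol:10% Triton X-100:0.4% HCl), OD read at 550 nm as relative viability. Mean ± standard error, ≥3 experiments.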

With Melittin the “cell viability (positive control)” value was “complete loss of cell viability”.
